Measurements taken from ChEMBL document CHEMBL2057186, “Application of the bicyclo[1.1.1]pentane motif as a nonclassical phenyl ring bioisostere in the design of a potent and orally active γ-secretase inhibitor” (J Med Chem, 2012).
Values after ≈ are worked out from the molar mass of the structure shown.

Legend:
Gamma-secretase = experiment: Inhibition of gamma secretase-mediated amyloid beta42 production in human H4 cells expressing human wild-type APP
[1] = Tmax in 129/sve mouse brain at 30 mg/kg, po administered as single dose by LC-MS/MS analysis; assay type: ADME, organism-based; set-up: dose 30 mg/kg, route oral
Summary of the method: (§1)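 Single-dose oral PK in wild-type male 129/sve mice. Formulation was 98% (v/v) Phosal 50 PG with 2% Tween 80. Compound was measured in plasma, brain and CSF. Values are means ± standard deviations (n = 4 or 5).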

[2] = Ratio of drug level in brain to plasma in Sprague-Dawley rat; assay type: ADME; conditions: read-out: BPR
[3] = Plasma clearance in Sprague-Dawley rat at 1 mg/kg, iv; assay type: ADME, organism-based; set-up: dose 1 mg/kg, route intravenous
Summary of the method: (§2)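 Female rats were dosed once, 1 mg/kg iv (2 mL/kg, 0.5 mg/mL) or 5 mg/kg po (10 mL/kg, 0.5 mg/mL). Vehicle was 40% (w/v) hydroxypropyl-β-cyclodextrin. Plasma was sampled to 24 h. Values are means ± SEM (n = 3).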

P-gp = experiment: Efflux ratio of apparent permeability from basal to apical side to apical to basal side of MDCK cells expressing human P-gp; assay type: ADME, cell-based, Canis lupus familiaris; conditions: dog, MDCK-MDR1
Summary of the method: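 Monolayers were MDCK cells transfected with the human P-glycoprotein (MDR1) gene. Permeability was measured basolateral-to-apical and apical-to-basolateral, and the BA/AB ratio was reported.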

[4] = Ratio of fraction unbound in brain to fraction unbound in plasma in Sprague-Dawley rat; assay type: ADME
[5] = Oral bioavailability in Sprague-Dawley rat at 5 mg/kg; assay type: ADME, organism-based; conditions: in vivo
Summary of the method: as §2

[6] = AUC (last) in 129/sve mouse cerebrospinal fluid at 30 mg/kg, po administered as single dose by LC-MS/MS analysis; assay type: ADME, organism-based; set-up: time 0 - last, dose 30 mg/kg, route oral
Summary of the method: (§3)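 Wild-type male 129/sve mice received a single oral dose in 98% (v/v) Phosal 50 PG / 2% Tween 80. Drug was measured in plasma, brain and CSF. Study was nonserial, so AUC came from mean matrix concentrations at each time point. Values are mean ± SD (n = 4 or 5).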

[7] = Cmax in 129/sve mouse brain at 30 mg/kg, po administered as single dose by LC-MS/MS analysis; assay type: ADME, organism-based; set-up: dose 30 mg/kg, route oral
Summary of the method: as §1

[8] = Fraction unbound in 129/sve mouse plasma at 30 mg/kg, po administered as single dose; assay type: ADME, organism-based; set-up: dose 30 mg/kg, route oral
Mus musculus = experiment: Antialzheimer activity in 129/sve mouse assessed as reduction in amyloid beta40 level in CSF at 30 mg/kg, po administered as single dose measured at 1 hr by ELISA relative to vehicle treated control; assay type: functional; set-up: scale not given: the % may be the effect or the level left
Summary of the method: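 Wild-type male 129/sve mice received a single oral dose in Phosal 50 PG/Tween 80 vehicle. Aβ40 was measured in brain, CSF and plasma and Aβ42 in brain over a time course. Levels are expressed as % of vehicle-treated animals. Values are mean ± SEM, n = 5 or 8 per time point.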

[9] = Cmax in 129/sve mouse plasma at 30 mg/kg, po administered as single dose by LC-MS/MS analysis; assay type: ADME, organism-based; set-up: dose 30 mg/kg, route oral
Summary of the method: as §1

[10] = Thermodynamic solubility of the compound at pH 6.5; assay type: physicochemical; conditions: buffer, read-out: Therm_solubility
Summary of the method: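 Thermodynamic solubility was measured in aqueous buffer at pH 6.5 and at pH 7.4.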

[11] = Cmax in Sprague-Dawley rat at 5 mg/kg, po; assay type: ADME, organism-based; set-up: dose 5 mg/kg, route oral; conditions: in vivo
Summary of the method: as §2

[12] = AUC (0 to 24 hrs) in Sprague-Dawley rat at 1 mg/kg, iv; assay type: ADME, organism-based; set-up: time < 24 hr, dose 1 mg/kg, route intravenous; conditions: plasma
Summary of the method: (§4)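 Single-dose PK in female rats; iv at 1 mg/kg (2 mL/kg, 0.5 mg/mL) and po at 5 mg/kg (10 mL/kg, 0.5 mg/mL), both formulated in 40% (w/v) hydroxypropyl-β-cyclodextrin.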

[13] = Tmax in 129/sve mouse plasma at 30 mg/kg, po administered as single dose by LC-MS/MS analysis; assay type: ADME, organism-based; set-up: dose 30 mg/kg, route oral
Summary of the method: as §1

[14] = Cmax in 129/sve mouse cerebrospinal fluid at 30 mg/kg, po administered as single dose by LC-MS/MS analysis; assay type: ADME, organism-based; set-up: dose 30 mg/kg, route oral
Summary of the method: as §1

[15] = Fraction unbound in 129/sve mouse brain at 30 mg/kg, po administered as single dose; assay type: ADME, organism-based; set-up: dose 30 mg/kg, route oral
[16] = Ratio of unbound fraction in brain to unbound fraction in plasma in 129/sve mouse at 30 mg/kg, po administered as single dose by LC-MS/MS analysis; assay type: ADME, organism-based; set-up: dose 30 mg/kg, route oral; conditions: in vivo
Summary of the method: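 Single oral dose of 30 mg/kg in wild-type male 129/sve mice, formulated in 98% (v/v) Phosal 50 PG with 2% Tween 80. Brain, CSF and plasma were sampled nonserially over time, and AUC was taken from mean matrix concentrations. Brain availability = (f_u,brain × [brain]) / (f_u,plasma × [plasma]), with n = 4–5 per group.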

[17] = Volume of distribution at steady state in Sprague-Dawley rat at 1 mg/kg, iv; assay type: ADME, organism-based; set-up: dose 1 mg/kg, route intravenous; conditions: in vivo, read-out: Vdss
Summary of the method: as §2

Cytochrome P450 2C19 = Cytochrome P450 2C19 (Homo sapiens, UniProt P33261); experiment: Inhibition of CYP2C19 in human liver microsomes using (S)-mephenytoin as substrate; assay type: ADME, Microsome
Cytochrome P450 2C19, sequence (P33261 whole entry): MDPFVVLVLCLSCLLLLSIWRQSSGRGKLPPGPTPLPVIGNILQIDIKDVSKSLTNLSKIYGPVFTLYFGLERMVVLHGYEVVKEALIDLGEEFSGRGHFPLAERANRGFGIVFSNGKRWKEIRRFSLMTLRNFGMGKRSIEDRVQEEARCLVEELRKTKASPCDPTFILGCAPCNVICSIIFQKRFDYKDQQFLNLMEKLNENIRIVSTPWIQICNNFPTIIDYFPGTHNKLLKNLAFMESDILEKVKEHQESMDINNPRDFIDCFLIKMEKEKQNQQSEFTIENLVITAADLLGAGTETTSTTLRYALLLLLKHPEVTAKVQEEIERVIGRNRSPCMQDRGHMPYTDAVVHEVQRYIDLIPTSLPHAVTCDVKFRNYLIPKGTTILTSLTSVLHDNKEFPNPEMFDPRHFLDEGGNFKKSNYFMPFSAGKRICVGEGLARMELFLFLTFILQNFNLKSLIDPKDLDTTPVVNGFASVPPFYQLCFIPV

[18] = Half life in Sprague-Dawley rat at 1 mg/kg, iv; assay type: ADME, organism-based; set-up: dose 1 mg/kg, route intravenous; conditions: in vivo
Summary of the method: as §2

Homo sapiens = species on record: Homo sapiens; experiment: Selectivity for human gamma-seretase over notch signalling protein
[19] = Tmax in Sprague-Dawley rat at 5 mg/kg, po; assay type: ADME, organism-based; set-up: dose 5 mg/kg, route oral; conditions: in vivo
Summary of the method: as §2

[20] = AUC (last) in 129/sve mouse brain at 30 mg/kg, po administered as single dose by LC-MS/MS analysis; assay type: ADME, organism-based; set-up: time 0 - last, dose 30 mg/kg, route oral
Summary of the method: as §3

Cytochrome P450 3A4 = Cytochrome P450 3A4 (Homo sapiens, UniProt P08684); experiment: Inhibition of CYP3A4 in human liver microsomes using midazolam as substrate; assay type: ADME, Microsome
Cytochrome P450 3A4, sequence (P08684 whole entry): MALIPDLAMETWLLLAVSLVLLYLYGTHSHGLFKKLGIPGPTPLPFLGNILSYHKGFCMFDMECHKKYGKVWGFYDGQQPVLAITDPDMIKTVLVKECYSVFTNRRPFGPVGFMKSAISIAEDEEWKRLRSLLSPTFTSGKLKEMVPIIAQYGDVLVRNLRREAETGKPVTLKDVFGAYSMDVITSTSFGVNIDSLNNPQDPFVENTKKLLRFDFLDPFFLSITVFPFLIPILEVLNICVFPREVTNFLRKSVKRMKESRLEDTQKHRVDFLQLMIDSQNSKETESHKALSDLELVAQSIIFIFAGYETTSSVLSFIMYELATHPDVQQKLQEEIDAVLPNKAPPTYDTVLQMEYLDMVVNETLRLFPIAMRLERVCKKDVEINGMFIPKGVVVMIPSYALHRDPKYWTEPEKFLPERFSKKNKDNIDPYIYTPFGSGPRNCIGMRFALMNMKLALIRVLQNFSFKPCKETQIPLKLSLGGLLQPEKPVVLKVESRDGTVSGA

[21] = Tmax in 129/sve mouse cerebrospinal fluid at 30 mg/kg, po administered as single dose by LC-MS/MS analysis; assay type: ADME, organism-based; set-up: dose 30 mg/kg, route oral
Summary of the method: as §1

[22] = Apparent permeability from apical to basal side of dog RRCK cells; assay type: ADME, cell-based, Canis lupus familiaris, MDCKII-LE; conditions: MDCK
Summary of the method: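 Absorptive (A to B) permeability was measured in RRCK cells, a Madin–Darby canine kidney subline isolated for low transporter activity. It estimates intrinsic passive permeability.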

Cytochrome P450 2D6 = Cytochrome P450 2D6 (Homo sapiens, UniProt P10635); experiment: Inhibition of CYP2D6 in human liver microsomes using dextromethorphan as substrate; assay type: ADME, Microsome
Cytochrome P450 2D6, sequence (P10635 whole entry): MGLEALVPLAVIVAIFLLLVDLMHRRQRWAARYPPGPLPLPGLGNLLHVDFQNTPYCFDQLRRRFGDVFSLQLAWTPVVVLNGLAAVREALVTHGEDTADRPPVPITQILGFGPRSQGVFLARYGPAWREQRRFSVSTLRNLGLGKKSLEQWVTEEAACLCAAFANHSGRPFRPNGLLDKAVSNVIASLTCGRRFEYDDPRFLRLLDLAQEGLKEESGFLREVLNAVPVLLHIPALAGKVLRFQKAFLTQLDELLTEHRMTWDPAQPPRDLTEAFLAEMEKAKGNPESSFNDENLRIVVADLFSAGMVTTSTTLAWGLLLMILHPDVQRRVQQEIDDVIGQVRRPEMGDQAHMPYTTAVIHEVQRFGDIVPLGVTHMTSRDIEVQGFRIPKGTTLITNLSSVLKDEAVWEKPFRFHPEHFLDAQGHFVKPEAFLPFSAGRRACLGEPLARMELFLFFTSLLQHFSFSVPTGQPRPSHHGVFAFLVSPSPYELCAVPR

[23] = AUC (0 to 24 hrs) in Sprague-Dawley rat at 5 mg/kg, po; assay type: ADME, organism-based; set-up: time < 24 hr, dose 5 mg/kg, route oral; conditions: plasma
Summary of the method: as §4

Hepatocyte = experiment: Apparent total intrinsic clearance in human hepatocytes assessed per million cells; assay type: ADME, cell-based

NC(=O)[C@@H](CCC(F)(F)F)N(CC12CC(c3ncon3)(C1)C2)S(=O)(=O)c1ccc(Cl)cc1
IC50 (Gamma-secretase): 178 pM
Tmax [1]: 1 h
Kp [2]: 0.61
clearance [3]: 13.3 mL/min/kg
efflux ratio (P-gp): 1.66
Ratio [4]: 0.34
bioavailability [5]: 100%
AUC(0-t) [6]: 0.118 µM·h
Cmax [7]: 5.6 µM
fraction unbound [8]: 0.0354
Activity (Mus musculus): 64%
Cmax [9]: 6.48 µM
solubility thermodynamic [10]: 19.7 µM (≈ 9.71 µg/mL)
Cmax [11]: 1.86 µM
AUC(0-t) at 24 h [12]: 2.54 µM·h
Tmax [13]: 1 h
Cmax [14]: 0.053 µM
fraction unbound [15]: 0.026
Ratio [16]: 0.62
Vd [17]: 2.12 L/kg
inhibition (INH) (Cytochrome P450 2C19): Not Active
half-life [18]: 2.18 h
Selectivity Index (Homo sapiens): 178
Tmax [19]: 2 h
AUC(0-t) [20]: 12 µM·h
inhibition (INH) (Cytochrome P450 3A4): Not Active
Tmax [21]: 1 h
Papp A→B [22]: 19.3 ×10⁻⁶ cm/s
inhibition (INH) (Cytochrome P450 2D6): Not Active
AUC(0-t) at 24 h [23]: 19.4 µM·h
CLt/F (Hepatocyte): < 3.8 µL/min
